Active and inactive are the calls of the source.
Key:
Type in all cases: functional, cell-based
LNCaP [1] = assay: Induction of apoptosis in human LNCAP cells assessed as inhibition of DHT-induced PSA protein expression at 30 uM after 24 hrs by Western blot
Summary of the method: (§1)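 LNCaP cells were grown 48 h in RPMI 1640 with 10% FBS, then exposed 24 h to compound given in ethanol. This was followed by 2 h with or without DHT (0.1 and 1 nM). Lysate protein was measured by BCA, run on SDS–PAGE and blotted to nitrocellulose. Blots were probed with primary and peroxidase-conjugated secondary antibodies, with chemiluminescent detection.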

LNCaP [2] = assay: Induction of apoptosis in human LNCAP cells assessed as increase in mitochondrial cytochrome C release at 30 uM after 24 hrs by Western blot
Summary of the method: (§2)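 Cells were treated for various times and total cell lysates prepared. Lysates were resolved on 8–14% polyacrylamide gels and immunoblotted with an antibody to each protein, with b-actin as internal control.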

LNCaP [3] = assay: Induction of apoptosis in human LNCAP cells assessed as decrease in Bcl-XL levels at 30 uM after 24 hrs by Western blot; summary of the method: as §2
LNCaP [4] = assay: Induction of apoptosis in human LNCAP cells assessed as DNA fragmentation at 30 uM by TUNEL assay
Summary of the method: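 Cells were treated for the indicated times, then fixed and permeabilized. They were stained with fluorescent TUNEL reagent and analysed by flow cytometry for DNA fragmentation.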

LNCaP [5] = assay: Induction of apoptosis in human LNCAP cells assessed as decrease in Bcl2 levels at 30 uM after 48 hrs by Western blot; summary of the method: as §2
LNCaP [6] = assay: Induction of apoptosis in human LNCAP cells assessed as PARP cleavage at 30 uM after 24 hrs by Western blot; summary of the method: as §2
LNCaP [7] = assay: Cell cycle arrest in human LNCAP cells assessed as accumulation at subG1 phase at 30 uM by flow cytometry; conditions: TDE = time-dependent effect
Summary of the method: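 LNCaP cells exposed for various times, then fixed nuclei stained with propidium iodide. DNA content read by flow cytometry, 10,000 nuclei per sample. Sub-G1 fraction reported as means ± SD of three separate experiments.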

LNCaP [8] = assay: Induction of apoptosis in human LNCAP cells assessed as procaspase-8 cleavage at 30 uM by Western blot; conditions: TDE = time-dependent effect; summary of the method: as §2
LNCaP [9] = assay: Induction of apoptosis in human LNCAP cells assessed as inhibition of PSA mRNA transcription at 30 uM after 24 hrs by RT-PCR in presence of DHT
Summary of the method: (§3)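 Cells were treated as for the blots (24 h compound, then DHT 1.0 nM or none). Total RNA (2 µg) was reverse-transcribed and AR and PSA were quantified by real-time PCR. Relative levels were calculated by the comparative threshold cycle method, with GAPDH as housekeeping gene.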

LNCaP [10] = assay: Induction of apoptosis in human LNCAP cells assessed as inhibition of AR mRNA transcription at 30 uM after 24 hrs by RT-PCR; summary of the method: as §3
LNCaP [11] = assay: Induction of apoptosis in human LNCAP cells assessed as decrease in procaspase-8 expression at 30 uM after 24 hrs by Western blot; summary of the method: as §2
LNCaP [12] = assay: Induction of apoptosis in human LNCAP cells assessed as inhibition of PSA mRNA transcription at 30 uM after 24 hrs by RT-PCR; summary of the method: as §3
LNCaP [13] = assay: Induction of apoptosis in human LNCAP cells assessed as procaspase-3 cleavage at 30 uM after 24 hrs by Western blot; summary of the method: as §2
LNCaP [14] = assay: Induction of apoptosis in human LNCAP cells assessed as inhibition of PSA protein expression at 30 uM by Western blot; conditions: TDE = time-dependent effect
LNCaP [15] = assay: Induction of apoptosis in human LNCAP cells assessed as inhibition of AR mRNA transcription at 30 uM after 24 hrs by RT-PCR in presence of DHT; summary of the method: as §3
LNCaP [16] = assay: Induction of apoptosis in human LNCAP cells assessed as inhibition of AR protein expression at 30 uM by Western blot; conditions: TDE = time-dependent effect
LNCaP [17] = assay: Induction of apoptosis in human LNCAP cells assessed as decrease in procaspase-9 expression at 30 uM after 24 hrs by Western blot; summary of the method: as §2
LNCaP [18] = assay: Induction of apoptosis in human LNCAP cells assessed as inhibition of DHT-induced AR protein expression at 30 uM after 24 hrs by Western blot; summary of the method: as §1

Measured: Activity

C/C=C(\Cc1ccccc1)C(=O)CC(O)CCO (stereo not drawn)
active: LNCaP [1] | LNCaP [2] | LNCaP [3] | LNCaP [4] | LNCaP [5] | LNCaP [6] | LNCaP [7] tde | LNCaP [8] tde | LNCaP [9] | LNCaP [10] | LNCaP [11] | LNCaP [12] | LNCaP [13] | LNCaP [14] tde | LNCaP [15] | LNCaP [16] tde | LNCaP [17] | LNCaP [18]
